Measured values taken from ChEMBL document CHEMBL3351948, “Synthesis of gallinamide A analogues as potent falcipain inhibitors and antimalarials” (J Med Chem, 2014).
Active and inactive are the calls of the source. No cut-off for these calls is given here. *1 amine or outer side, *2 acyl side, *3 side chain or, on linkers, in order; H or OH if unused. Where a SMILES comes first, the peptide text is derived from it. [ ]: non-standard residue; d: D form. The star is where a group is joined. Pentenoic(2E,4S-NH2) = C[C@@H](/C=C/C(=O)[*:2])N[*:1]; X1 = CC[C@H](C)[C@@H](C(=O)*)N(C)C; NHBn = c1ccc(CN*)cc1

Legend:
Plasmodium falciparum [1] = test: Inhibition of Plasmodium falciparum AP-M1
Plasmodium falciparum [2] = test: Antiplasmodial activity against Plasmodium falciparum 3D7 trophozoite stage assessed as swollen food vacuole at <5 nM after 3 days by Giemsa staining-based assay; type: functional, organism-based
[3] = Cytotoxicity against […] cells assessed as cell viability by AlamarBlue assay; type: cell-based; conditions: Homo sapiens
Plasmodium falciparum [4] = test: Inhibition of Plasmodium falciparum AP-M17
Plasmodium falciparum [5] = test: Antiplasmodial activity against multidrug-resistant Plasmodium falciparum Dd2 infected in human erythrocytes by [3H]-hypoxanthine incorporation assay; type: functional, organism-based
Procedure, shortened: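 Chloroquine-resistant P. falciparum Dd2 strain; IC50 reported with standard error of the mean from three experiments.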

Plasmodium falciparum [6] = test: Inhibition of Plasmodium falciparum AP-M18
Plasmodium falciparum [7] = test: Antiplasmodial activity against chloroquine-sensitive Plasmodium falciparum 3D7 infected in human erythrocytes by [3H]-hypoxanthine incorporation assay; type: functional, organism-based
Procedure, shortened: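 IC50 against the chloroquine-sensitive 3D7 strain was measured by [3H]-hypoxanthine incorporation in cultured parasites. Values are means with standard error of the mean from three experiments.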

[8] = Inhibition of Plasmodium falciparum FP3 using Z-Phe-Arg-AMC as substrate incubated for 30 mins prior to substrate addition measured after 30 mins by fluorescence assay
Procedure, shortened: (§1)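 The assay read enzyme activity with a fluorescence-based kinetic method and reported IC50 in nM. Values are means with standard error of the mean from three experiments.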

Falcipain 2 = molecular target: T1, Falcipain 2 (Plasmodium falciparum, UniProt Q9N6S8); test: Inhibition of Plasmodium falciparum FP2 using Z-Phe-Arg-AMC as substrate incubated for 30 mins prior to substrate addition measured after 30 mins by fluorescence assay; procedure, shortened: as §1
T1 sequence (Q9N6S8 whole entry): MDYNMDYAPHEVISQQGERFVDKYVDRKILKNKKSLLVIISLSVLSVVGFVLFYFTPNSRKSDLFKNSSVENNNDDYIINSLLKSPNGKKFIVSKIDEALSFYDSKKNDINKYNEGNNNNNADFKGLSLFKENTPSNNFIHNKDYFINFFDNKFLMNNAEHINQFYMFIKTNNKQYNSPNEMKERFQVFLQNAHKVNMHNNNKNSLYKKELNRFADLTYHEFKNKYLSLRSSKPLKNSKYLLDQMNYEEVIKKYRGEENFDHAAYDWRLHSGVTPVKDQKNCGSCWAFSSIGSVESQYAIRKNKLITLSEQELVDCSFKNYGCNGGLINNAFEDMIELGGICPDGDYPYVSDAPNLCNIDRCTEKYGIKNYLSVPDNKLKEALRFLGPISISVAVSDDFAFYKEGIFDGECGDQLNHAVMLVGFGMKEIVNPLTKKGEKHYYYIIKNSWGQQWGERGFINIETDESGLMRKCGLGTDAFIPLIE

[9] = molecular target: Procathepsin L (Homo sapiens) (UniProt P07711); test: Inhibition of human cathepsin L expressed in Pichia pastoris using N-Cbz-Phe-Arg-7-amino-4-methylcoumarin as substrate incubated for 90 mins prior to substrate addition measured after 30 mins by fluorescence assay
Plasmodium falciparum [10] = test: Antiplasmodial activity against Plasmodium falciparum 3D7 trophozoite stage assessed as swollen food vacuole after 3 days by Giemsa staining-based assay; type: functional, organism-based

Chain of Procathepsin L (Homo sapiens) (P07711 114-333 limits assumed): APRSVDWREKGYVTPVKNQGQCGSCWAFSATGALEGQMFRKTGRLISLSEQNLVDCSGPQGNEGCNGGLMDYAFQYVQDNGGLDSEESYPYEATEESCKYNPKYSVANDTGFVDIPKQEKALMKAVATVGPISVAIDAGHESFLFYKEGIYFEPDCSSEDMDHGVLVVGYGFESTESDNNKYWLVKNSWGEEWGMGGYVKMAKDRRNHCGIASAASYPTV

| Structure (SMILES) | INH (Plasmodium falciparum [1]) [µM] | Activity (Plasmodium falciparum [2]) | IC50 [3] [µM] | INH (Plasmodium falciparum [4]) [µM] | IC50 (Plasmodium falciparum [5]) [µM] | INH (Plasmodium falciparum [6]) [µM] | IC50 (Plasmodium falciparum [7]) [µM] | IC50 [8] [µM] | IC50 (Falcipain 2) [µM] | inhibition [9] | Activity (Plasmodium falciparum [10]) |
| --- | --- | --- | --- | --- | --- | --- | --- | --- | --- | --- | --- |
| COC1=CC(=O)N(C(=O)/C=C/[C@H](C)NC(=O)[C@H](CC(C)C)NC(=O)[C@H](CC(C)C)NC(=O)[C@H](C(C)C)N(C)C)C1 | > 10 | Active | 16.3 | > 10 | 0.419 | > 10 | 0.0573 | 0.225 | 0.0248 | Active | – |
| CC(C)C[C@H](NC(=O)[C@H](CC(C)C)NC(=O)[C@H](C(C)C)N(C)C)C(=O)N[C@@H](C)/C=C/C(=O)N[C@@H](C)C(=O)NCc1ccccc1 | > 10 | – | > 50 | > 10 | 0.378 | > 10 | 0.32 | > 25 | 11.5 | Active | Active |
| CC[C@H](C)[C@@H](C(=O)N[C@@H](CC(C)C)C(=O)N[C@@H](CC(C)C)C(=O)N[C@@H](C)/C=C/C(=O)N[C@@H](C)C(=O)N1C[C@@H](O)C[C@H]1C(=O)OC)N(C)C | – | – | – | – | – | – | 1.9 | > 50 | 7.7 | – | Active |
| CC[C@H](C)[C@@H](C(=O)N[C@@H](CC(C)C)C(=O)N[C@@H](CC(C)C)C(=O)N[C@@H](C)/C=C/C(=O)N[C@@H](C)C(=O)NCc1ccccc1)N(C)C | > 10 | – | > 50 | > 10 | 0.421 | > 10 | 0.54 | > 25 | 10.5 | Active | Active |
| CC[C@H](C)[C@@H](C(=O)N[C@@H](CC(C)C)C(=O)N[C@@H](CC(C)C)C(=O)N[C@H](C(=O)N[C@@H](C)/C=C/C(=O)N[C@@H](C)C(=O)NCc1ccccc1)C(C)C)N(C)C (X1-LLV[Pentenoic(2E,4S-NH2)]A-NHBn) | – | – | – | – | – | – | > 50 | > 50 | > 50 | – | Active |
| CC(C)C[C@H](NC(=O)[C@H](CC(C)C)NC(=O)[C@H](C(C)C)N(C)C)C(=O)N[C@@H](C)/C=C/C(=O)N[C@@H](C)C(=O)Nc1nccs1 | – | – | – | – | – | – | 1.1 | 34 | 2.5 | – | Active |
| CO[C@H]1CC(=O)N(C(=O)CC[C@H](C)NC(=O)[C@H](CC(C)C)NC(=O)[C@H](CC(C)C)NC(=O)[C@H](C(C)C)N(C)C)[C@H]1C | – | – | – | – | – | – | > 50 | > 50 | > 50 | – | inactive |
| COC1=CC(=O)N(C(=O)/C=C/[C@H](C)NC(=O)[C@H](CC(C)C)NC(=O)[C@H](CC(C)C)NC(=O)[C@H](C(C)C)N(C)C)[C@H]1C(C)C | > 10 | Active | 9.65 | > 10 | 0.165 | > 10 | 0.0166 | 0.131 | 0.00952 | Active | – |
| CO[C@H]1CC(=O)N(C(=O)/C=C/[C@H](C)NC(=O)[C@H](CC(C)C)NC(=O)[C@H](CC(C)C)NC(=O)[C@H](C(C)C)N(C)C)[C@H]1C | – | – | – | – | – | – | 0.21 | 0.163 | 0.00281 | – | Active |
| CC(C)C[C@H](NC(=O)[C@H](CC(C)C)NC(=O)[C@@H]1CCCN1C)C(=O)N[C@@H](C)/C=C/C(=O)N[C@@H](C)C(=O)NCc1ccccc1 | – | – | – | – | – | – | 6.6 | 46 | 6 | – | Active |
